Experimental findings from ChEMBL document CHEMBL1154127, “Oxidative burst inhibitory and cytotoxic indoloquinazoline and furoquinoline alkaloids from Oricia suaveolens” (J Nat Prod, 2008) are described below.

Calls of active or inactive are those of the source. No cut-off for these calls is given here.

Test [1] can be described thus: Immunomodulatory activity in whole blood assessed as inhibition of luminol-induced oxidative burst by chemiluminescence assay. In kind it is functional, tissue-based. The essentials: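 Whole blood diluted 1:200 in HBSS with Ca2+ and Mg2+, preincubated 30 min with compounds at 3.1-50 µg/mL. Then serum-opsonized zymosan (20 mg/mL as added) and luminol ([…] as added) were added, and the final volume brought to 0.2 mL with HBSS++. HBSS++ alone served as control. Luminol-enhanced chemiluminescence measured, giving IC50.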

For test [2], the system named is Neutrophil. As to the kind of experiment: Immunomodulatory activity in polymorphoneutrophils assessed as inhibition of luminol-induced oxidative burst by chemiluminescence assay. In kind it is functional, cell-based. The essentials:
(§1)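 Luminol-enhanced chemiluminescence on isolated neutrophils (1 × 10^7) in HBSS with Ca2+ and Mg2+. Cells preincubated 30 min with compounds at 3.1-50 µg/mL. Burst triggered with serum-opsonized zymosan (20 mg/mL as added), followed by luminol ([…] as added). Final volume adjusted to 0.2 mL with HBSS++, which also served as control. Read-out is IC50.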

The test system of test [3] is Neutrophil. As to the kind of experiment: Immunomodulatory activity in polymorphoneutrophils assessed as inhibition of zymosan-activated oxidative burst by chemiluminescence assay. It is filed as functional, cell-based. The essentials: as §1
The subject of test [4] is Neutrophil. As to the kind of experiment: Immunomodulatory activity in polymorphoneutrophils assessed as inhibition of PMA-activated oxidative burst by chemiluminescence assay. It is filed as functional, cell-based.
The subject of another test is A549. Kind of test: Cytotoxicity against human A549 cells by SRB assay. It is filed as functional, cell-based. The essentials: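 A549 lung adenocarcinoma cells, freshly trypsinized, seeded at 1 × 10^4 cells per well. Compounds added from a DMSO-diluted stock. Cultured 3 days, then attached cells stained with sulforhodamine B and dye solubilized in DMSO. Absorbance read at 550 nm. IC50 is the concentration reducing cell growth by 50%. Cisplatin served as positive control.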

For `COc1ccc2c(=O)n3c(nc2c1)-c1[nH]c2ccccc2c1CC3`, the values for the IC50 (in test [1]; in the test with Neutrophil [2]; with A549) were 48.8 µM, 27.4 µM and over 10 µM, respectively. Besides, the Activity entry in the test on Neutrophil [3] is “Dose-dependent effect”. Further, the outcome in the test on Neutrophil [4] was inactive.

`COc1c2c(cc3nc4occc4c(OC)c13)OCO2` displayed an IC50 in the test with A549 of 7.9 µM.

With `COc1c2ccoc2nc2c(OC)c3c(cc12)OCO3` [FLINDERSIAMINE], the IC50 with A549 was 8.9 µM.

Take `CC(C)Cc1ccc(C(C)C(=O)O)cc1` (stereo unspecified) [IBUPROFEN]: the IC50 in test [1] is 54.3 µM; in the test with Neutrophil [2], 12.1 µM.

Turning to `COc1cc2nc3occc3c(OC)c2cc1OC` [KOKUSAGININE], the IC50 in test [1] is 74.9 µM; in the test with Neutrophil [2], 61.8 µM. Also, in the test with Neutrophil [3], the Activity result was “Dose-dependent effect”. Besides, the outcome in the test on Neutrophil [4] was inactive.

For `CC1(C)O[C@H]2CC(=O)OC[C@]23[C@H]2CC[C@@]4(C)[C@H](c5ccoc5)OC(=O)[C@H]5O[C@]54[C@]2(C)C(=O)C[C@@H]13` [LIMONIN], the IC50 came out at 26.1 µM in test [1] and 38.2 µM with Neutrophil [2]. Also, the Activity entry in the test with Neutrophil [3] was “Dose-dependent effect”. Besides, the result in the test on Neutrophil [4] was inactive.

In the test on A549, `COc1c2cc3c(cc2nc2occc12)OCO3` [MACULINE] came in with an IC50 of 9.5 µM.

In turn, `O=c1c2ccc(O)cc2nc2n1CCc1c-2[nH]c2ccccc12` [ORISUAVEOLINE A] showed an IC50 in the test with A549 of over 10 µM.

In the case of `COc1ccc2c(=O)n3c(nc2c1)-c1[nH]c2cc4c(cc2c1CC3)OCO4` [ORISUAVEOLINE B], the IC50 came out at 31.8 µM in test [1] and 22.4 µM in the test on Neutrophil [2]. The Activity result in the test on Neutrophil [3] was “Dose-dependent effect”. The outcome in the test on Neutrophil [4] was inactive.

Take `COc1c2cc3c(cc2nc2occc12)O[C@@H](C(C)(C)O)CO3` [QUINOSUAVEOLINE B]: the IC50 in test [1] is 56.8 µM; in the test on Neutrophil [2], 14.5 µM. The Activity entry in the test on Neutrophil [3] was “Dose-dependent effect”. In the test with Neutrophil [4], the result was inactive.

With `COc1ccc2c(OC)c3ccoc3nc2c1OC` [SKIMMIANINE], the IC50 was 51.3 µM in test [1], 35.5 µM in the test with Neutrophil [2] and over 10 µM in the test with A549. Further, in the test with Neutrophil [3], the Activity entry was “Dose-dependent effect”. In addition, the outcome in the test on Neutrophil [4] was inactive.

Consider `COc1c2ccoc2nc2c(O)c3c(c(CC=C(C)C)c12)OCO3` [TECLEAVERDOORNINE], for which the figures for the IC50 (in test [1]; in the test on Neutrophil [2]) were 54.4 µM and 21.2 µM, respectively. Moreover, the Activity entry with Neutrophil [3] is “Dose-dependent effect”. In addition, the outcome with Neutrophil [4] was inactive.
